Legend:
HL-60 [1] = test: In vitro concentration required to induce apoptosis in HL60 cells; format: functional, cell-based, Homo sapiens
Outline: (§1)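 Apoptosis scored morphologically after acridine orange/ethidium bromide labeling. 2 × 10^5 cells were pelleted at 300g, resuspended in dye mix and examined under a fluorescence microscope with a 100× oil objective. Percentages were confirmed by annexin V/PI and by the PI sub-G0-G1 hypodiploid peak after 48 h culture. Compounds were diluted in medium from DMSO or PBS, DMSO ≤0.1%.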

HL-60 [2] = test: In vitro inhibitory concentration against proliferation of HL60 cells; format: functional, cell-based, Homo sapiens
Outline: (§2)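 Cells were cultured at 37 °C in 5% CO2. 2 × 10^5 cells in 1 mL complete medium were treated with a range of drug concentrations for 48 h. Viable cells were counted on a hemocytometer after trypan blue staining and expressed as percent of control proliferation. Compounds were diluted in medium from DMSO or PBS stocks, final DMSO ≤0.1%, protected from light.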

HL-60 [3] = test: (§3) In vitro inhibitory concentration against proliferation of HL60R cells along with 5 (uM) verapamil; format: functional, cell-based; settings: Homo sapiens
Outline: (§4)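 HL60R cells, 2 × 10^5 per well in 1 mL complete medium at 37 °C with 5% CO2, given verapamil together with a range of drug concentrations for 48 h. Viable cells were counted by trypan blue exclusion on a hemocytometer and expressed as percent of control proliferation to derive the IC50. Final DMSO ≤0.1%.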

HL-60 [4] = test: (§5) In vitro inhibitory concentration against proliferation of HL60R cells; format: functional, cell-based; settings: Homo sapiens
Outline: as §4, with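 “treated” for “given verapamil together”, “h. Compounds were dissolved in DMSO or PBS, with final DMSO ≤0.1%.” for “h.”, “IC50.” for “IC50. Final DMSO ≤0.1%.”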

HL-60 [5] = test: (§6) In vitro concentration required to induce apoptosis in HL60R cells; format: functional, cell-based; settings: Homo sapiens
Outline: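 HL60R cells in 5% CO2 at 37 °C, treated with a range of drug concentrations for 48 h. Cells were labelled with acridine orange/ethidium bromide and scored under fluorescence microscopy (100× oil) as live, apoptotic or necrotic. The AC50 is derived from the percentage of apoptotic cells. Annexin V/PI staining and PI sub-G0-G1 flow cytometry served as confirmation. DMSO ≤0.1%.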

HL-60 [6] = test: as §6; format: functional, cell-based; settings: Homo sapiens; outline: as §1; remark: listed apart in the source
HL-60 [7] = test: as §5; format: functional, cell-based; settings: Homo sapiens; outline: as §2; remark: listed apart in the source
HL-60 [8] = test: as §3; format: functional, cell-based; settings: Homo sapiens; outline: as §2; remark: listed apart in the source
HL-60 [9] = test: In vitro concentration required to inhibit cell proliferation in HL60R cells; settings: Homo sapiens

| Compound | AC50 (HL-60 [1]; Homo sapiens, HL-60) | IC50 (HL-60 [2]; Homo sapiens, HL-60) | other results |
| --- | --- | --- | --- |
| COc1ccc(/C=C/c2cc(O)cc(O)c2)cc1O | > 200 µM | 48 µM |  |
| COc1cc(/C=C\c2ccc(OC)c(O)c2)cc(OC)c1 | 0.04 µM |  | IC50 (HL-60 [3]): 0.02 µM; IC50 (HL-60 [4]): 0.025 µM; AC50 (HL-60 [5]): 0.03 µM |
| COc1cc(/C=C/c2ccc(OC)c(N)c2)cc(OC)c1 | 8 µM | 4 µM |  |
| COc1cc(/C=C/c2ccc(O[Si](C)(C)C(C)(C)C)cc2)cc(OC)c1 | > 200 µM | 48 µM |  |
| COc1cc(/C=C\c2ccc(O)c(O)c2)cc(OC)c1 | 0.1 µM | 0.05 µM |  |
| COc1cc(/C=C\c2ccc(O)c(OC)c2)cc(OC)c1 | 38 µM | 20 µM |  |
| COc1cc(/C=C/c2ccc(O)c(OC)c2)cc(OC)c1 | 40 µM | 25 µM |  |
| COc1cc(/C=C\c2ccc(OC)c(N)c2)cc(OC)c1 | 0.04 µM |  | AC50 (HL-60 [6]): 0.05 µM; IC50 (HL-60 [7]): 0.035 µM; IC50 (HL-60 [8]): 0.032 µM |
| COc1cc(/C=C\c2ccc(O[Si](C)(C)C(C)(C)C)cc2)cc(OC)c1 | > 200 µM | 50 µM |  |
| COc1ccc(/C=C/c2cc(O)cc(O)c2)cc1N | > 200 µM | 80 µM |  |
| COc1ccc(/C=C\c2cc(O)cc(O)c2)cc1N | 68 µM | 40 µM |  |
| COc1cc(/C=C/c2ccc(O)c(O)c2)cc(OC)c1 | 1 µM | 0.8 µM |  |
| COc1ccc(/C=C\c2cc(O)cc(O)c2)cc1O | 70 µM | 40 µM |  |
| COc1cc(/C=C/c2ccc(OC)c(O)c2)cc(OC)c1 | 0.9 µM | 0.7 µM |  |
| COc1cc(/C=C\c2ccc(O)cc2)cc(OC)c1 | 5 µM | 2 µM |  |
| Oc1ccc(/C=C\c2cc(O)cc(O)c2)cc1 [CIS-RESVERATROL] | > 200 µM | 42 µM |  |
| Nc1ccn([C@@H]2O[C@H](CO)[C@@H](O)[C@@H]2O)c(=O)n1 [CYTARABINE] | 0.15 µM | 0.08 µM | AC50 (HL-60 [6]): 8 µM; IC50 (HL-60 [9]): 0.35 µM |
| COc1cccc2c1C(=O)c1c(O)c3c(c(O)c1C2=O)C[C@@](O)(C(C)=O)C[C@@H]3O[C@H]1C[C@H](N)[C@H](O)[C@H](C)O1 [DAUNORUBICIN] | 0.04 µM | 0.005 µM | AC50 (HL-60 [6]): 10 µM; IC50 (HL-60 [7]): 1.5 µM; IC50 (HL-60 [8]): 0.04 µM |
| COc1cc([C@@H]2c3cc4c(cc3[C@@H](O[C@@H]3O[C@@H]5CO[C@@H](C)O[C@H]5[C@H](O)[C@H]3O)[C@H]3COC(=O)[C@H]23)OCO4)cc(OC)c1O [ETOPOSIDE] | 0.45 µM | 0.123 µM | AC50 (HL-60 [6]): 15 µM; IC50 (HL-60 [7]): 6.5 µM; IC50 (HL-60 [8]): 0.5 µM |
| O=c1[nH]cc(F)c(=O)[nH]1 [FLUOROURACIL] | 6.5 µM | 1.5 µM |  |
| COc1cc(/C=C/c2ccc(O)cc2)cc(OC)c1 [PTEROSTILBENE] | 70 µM | 35 µM |  |
| Oc1ccc(/C=C/c2cc(O)cc(O)c2)cc1 [RESVERATROL] | 50 µM | 5 µM |  |
| CISPLATIN |  |  | AC50 (HL-60 [1]; hl-60): 1.2 µM; IC50 (HL-60 [2]; hl-60): 0.6 µM |

Source: ChEMBL document CHEMBL1144989, “Synthesis and biological evaluation of resveratrol and analogues as apoptosis-inducing agents” (J Med Chem, 2003)
